Measurements taken from ChEMBL document CHEMBL4138059, “Novel bivalent securinine mimetics as topoisomerase I inhibitors” (Medchemcomm, 2017).
The source made the active and inactive calls. The calls are words filed in the database; no cut-off is given here.

How the values were obtained:
[1] = molecular target: T1, Topoisomerase I (Bos taurus) (UniProt Q2HPH0); test: (§1) Inhibition of calf thymus topoisomerase 1 assessed as suppression of relaxation of supercoiled pBR322 DNA at 100 uM incubated for 0.5 hrs by bromophenol blue and xylene cyanol FF staining based electrophoresis method
T1 sequence (whole entry): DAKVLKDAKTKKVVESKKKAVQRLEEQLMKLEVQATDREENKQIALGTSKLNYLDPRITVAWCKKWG
How it was run: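 Calf thymus Topo I with supercoiled pBR322 DNA and 100 μM compound, 37 °C for 0.5 h. Stopped with dye solution (bromophenol blue, xylene cyanol FF, glycerol). 1% agarose, 0.66 h in 1× TAE, then 5 μg mL-1 EB staining 0.5 h and UV imaging. Inhibition judged from supercoiled DNA remaining; camptothecin as control.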

[2] = molecular target: T1, Topoisomerase I (Bos taurus); test: Inhibition of calf thymus topoisomerase 1 assessed as increase in nicked DNA at 50 uM using supercoiled pBR322 DNA incubated for 0.5 hrs by ethidium bromide staining based DNA-cleavage assay
How it was run: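 Reaction: 20 units Topo I, 0.5 μg supercoiled pBR322 DNA, 50 or 100 μM compound in 40 μL Topo I buffer, 37 °C for 0.5 h. Terminated with 1% SDS, proteinase K 0.8 mg mL-1 at 50 °C for 10 min. Electrophoresis 60 V, 25 °C, 0.5 h, EB soak 0.5 μg mL-1, second run 0.5 h. Read-out: nicked versus other band intensities, UV.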

[3] = molecular target: T1, Topoisomerase I (Bos taurus); test: Inhibition of calf thymus topoisomerase 1 assessed as increase in nicked DNA at 10 uM using supercoiled pBR322 DNA incubated for 0.5 hrs by ethidium bromide staining based DNA-cleavage assay
[4] = test system: DNA topoisomerase I (Bos taurus); test: Induction of DNA intercalation assessed as reduction in topoisomerase 1-mediated DNA relaxation at 100 uM using supercoiled pBR322 DNA incubated for 0.5 hrs in presence of calf thymus topoisomerase 1 by electrophoresis method
[5] = molecular target: T1, Topoisomerase I (Bos taurus); test: Inhibition of calf thymus topoisomerase 1 assessed as reduction in topo1/DNA complex formation at 50 to 400 uM pre-incubated for 0.33 hrs before addition of supercoiled pBR322 DNA substrate by EMSA
How it was run: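 BSA added to Topo I buffer, then four units calf thymus Topo I and compound (50, 100, 200 or 400 μM), standing 0.33 h. 0.1 μg pBR322 DNA added, 37 °C for 0.5 h. Electrophoresis at 1 V cm-1, 4 °C, 8 h on 1% gel containing EB; bands under UV.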

[6] = molecular target: T1, Topoisomerase I (Bos taurus); test: as §1, with “Potency index, ratio of enzyme inhibition of securinine to enzyme inhibition of test compound for inhibition” for “Inhibition”

| SMILES | inhibition [1] | inhibition [2] | inhibition [3] | Activity [4] | inhibition [5] | Ratio [6] |
| --- | --- | --- | --- | --- | --- | --- |
| CCCN(C(=O)CCCCC(=O)N(CCC)[C@H]1CC2=CC(=O)O[C@@]23C[C@@H]1N1CCCC[C@@H]13)[C@@H]1CC2=CC(=O)O[C@@]23C[C@@H]1N1CCCC[C@@H]13 | Active | inactive | inactive | – | – | – |
| CCCN(C(=O)Cc1ccccc1CC(=O)N(CCC)[C@H]1CC2=CC(=O)O[C@@]23C[C@@H]1N1CCCC[C@@H]13)[C@@H]1CC2=CC(=O)O[C@@]23C[C@@H]1N1CCCC[C@@H]13 | Active | – | – | inactive | – | – |
| CCCN(C(=O)c1ccccc1)[C@H]1CC2=CC(=O)O[C@@]23C[C@@H]1N1CCCC[C@@H]13 | Active | inactive | inactive | – | – | – |
| CCCN(C(=O)Cc1ccc(CC(=O)N(CCC)[C@H]2CC3=CC(=O)O[C@@]34C[C@@H]2N2CCCC[C@@H]24)cc1)[C@@H]1CC2=CC(=O)O[C@@]23C[C@@H]1N1CCCC[C@@H]13 | Active | – | – | inactive | – | – |
| CCCN(C(=O)Cc1cccc(CC(=O)N(CCC)[C@H]2CC3=CC(=O)O[C@@]34C[C@@H]2N2CCCCC24)c1)C1CC2=CC(=O)O[C@@]23C[C@@H]1N1CCCCC13 (single isomer, unassigned) | Active | – | – | inactive | – | – |
| CCCN(C(=O)[C@H]1CCCC[C@H]1C(=O)N(CCC)[C@H]1CC2=CC(=O)O[C@@]23C[C@@H]1N1CCCC[C@@H]13)[C@@H]1CC2=CC(=O)O[C@@]23C[C@@H]1N1CCCC[C@@H]13 | Active | – | – | – | – | – |
| CCCN(C(=O)[C@H]1CC[C@H](C(=O)N(CCC)[C@H]2CC3=CC(=O)O[C@@]34C[C@@H]2N2CCCC[C@@H]24)CC1)[C@@H]1CC2=CC(=O)O[C@@]23C[C@@H]1N1CCCC[C@@H]13 | Active | – | – | – | – | – |
| CCCN(C(=O)c1cccc(C(=O)N(CCC)[C@H]2CC3=CC(=O)O[C@@]34C[C@@H]2N2CCCCC24)c1)C1CC2=CC(=O)O[C@@]23C[C@@H]1N1CCCC[C@@H]13 (single isomer, unassigned) | Active | – | Active | inactive | Dose-dependent effect | 3 |
| CC[C@@]1(O)C(=O)OCc2c1cc1n(c2=O)Cc2cc3ccccc3nc2-1 | Active | Active | Active | – | – | – |
| CCCN(C(=O)c1ccccc1C(=O)N(CCC)[C@H]1CC2=CC(=O)O[C@@]23C[C@@H]1N1CCCCC13)C1CC2=CC(=O)O[C@@]23C[C@@H]1N1CCCC[C@@H]13 (single isomer, unassigned) | Active | – | – | inactive | – | – |
| CCCN(C(=O)c1ccc(C(=O)N(CCC)[C@H]2CC3=CC(=O)O[C@@]34C[C@@H]2N2CCCCC24)cc1)C1CC2=CC(=O)O[C@@]23C[C@@H]1N1CCCC[C@@H]13 (single isomer, unassigned) | Active | – | – | inactive | – | – |
| O=C1C=C2C=C[C@@H]3C[C@@]2(O1)[C@H]1CCCCN31 | Active | – | – | – | – | – |
| CCCN(C(=O)CCCC(=O)N(CCC)[C@H]1CC2=CC(=O)O[C@@]23C[C@@H]1N1CCCC[C@@H]13)[C@@H]1CC2=CC(=O)O[C@@]23C[C@@H]1N1CCCC[C@@H]13 | Active | – | – | – | – | – |
| CCCN(C(=O)[C@H]1CCC[C@@H](C(=O)N(CCC)[C@H]2CC3=CC(=O)O[C@@]34C[C@@H]2N2CCCC[C@@H]24)C1)[C@@H]1CC2=CC(=O)O[C@@]23C[C@@H]1N1CCCC[C@@H]13 | Active | inactive | inactive | – | – | – |
